Results reported in ChEMBL document CHEMBL1123708, “Resolved cis- and trans-2-amino-5-methoxy-1-methyltetralins: central dopamine receptor agonists and antagonists” (1987).
Calls of active or inactive are those of the source. No cut-off for these calls is given here.

What was measured:
[1] = system: Rattus norvegicus; assay: Change in rectal temperature induced by DiPr-5,6-ADTN at a dose of 13 umol/kg of compound by subcutaneous administration; type: functional
Outline: (§1)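 Rats received DiPr-5,6-ADTN (0.25 μmol/kg sc) 100 min and test compound sc 40 min before death. Rectal temperature change (°C) was recorded between 60 and 100 min after DiPr-5,6-ADTN. Values are mean ± SEM, n = 4, with Student's t test vs DiPr-5,6-ADTN alone.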

[2] = system: Rattus norvegicus; assay: Induced locomotor stimulation in non pre-treated rats by 13 umol/kg s.c. administration.; type: functional
[3] = system: Rattus norvegicus; assay: Locomotory activity was determined in non pretreated rats at a dose of 52 umol/kg by subcutaneous administration; type: functional
Outline: (§2)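 Untreated rats received test drug sc 5 min before a 30-min session in photocell motility meters, with accumulated counts recorded. Activity is expressed as percent of saline controls, mean ± SEM, n = 3-5. Gross behaviour was observed through a semitransparent mirror. Differences from saline controls were assessed by Student's t test.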

[4] = biological target: T1, Dopamine receptor (Rattus norvegicus) (UniProt P25115+P19020+P30729+P18901+P61169); assay: In vivo displacement of DiPr-5,6-ADTN from Dopamine receptors in rat striatum; type: organism-based
[5] = system: Rattus norvegicus; assay: In vivo DOPA accumulation in non pre-treated rat striatal system following s.c. administration.; type: functional; conditions: sc
Outline: (§3)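 Rats without pretreatment received test drug sc 65 min and NSD 1015 (100 mg/kg ip) 30 min before death, with saline controls. DOPA was measured in limbic or striatal tissue. Dose for half-maximal change was estimated from 4-5-dose curves (n = 3-5), maximal level as % of control.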

[6] = system: Rattus norvegicus; assay: Locomotory activity was determined in non pretreated rats at a dose of 3.2 umol/kg by subcutaneous administration; type: functional; outline: as §2
[7] = system: Rattus norvegicus; assay: In vivo DOPA accumulation in non pre-treated rat limbic system following s.c. administration.; type: functional; conditions: sc; outline: as §3
[8] = biological target: T1, Dopamine receptor (Rattus norvegicus); assay: Ability to displace the Dopamine receptor agonist DiPr-5,6-ADTN from rat striatal binding sites in vivo at a dose of 52 uM/kg by subcutaneous administration; type: organism-based
[9] = system: Rattus norvegicus; assay: Change in rectal temperature induced by DiPr-5,6-ADTN at a dose of 52 umol/kg of compound by subcutaneous administration; type: functional; outline: as §1
[10] = system: Rattus norvegicus; assay: Induced locomotor stimulation in non pre-treated rats by 52 umol/kg s.c. administration.; type: functional
[11] = system: Rattus norvegicus; assay: In vivo DOPA accumulation in reserpine pretreated rat limbic system by subcutaneous administration; type: functional; conditions: sc
Outline: (§4)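 Rats received reserpine (5 mg/kg sc) 18 h, test drug sc 60 min and NSD 1015 (100 mg/kg ip) 30 min before death, with saline controls. Limbic or striatal DOPA was measured. Dose for half-maximal decrease was estimated from 4-7-dose curves (n = 3-5), minimal level as % of control.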

[12] = biological target: T1, Dopamine receptor (Rattus norvegicus); assay: Ability to displace the Dopamine receptor agonist DiPr-5,6-ADTN from rat striatal binding sites in vivo at a dose of 13 uM/kg by subcutaneous administration; type: organism-based
[13] = system: Rattus norvegicus; assay: Locomotory activity was determined in reserpine pretreated rats at a dose of 204 umol/kg by subcutaneous administration. Value is the accumulation counts/30 min; type: functional
Outline: (§5)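 Rats were given reserpine 5 mg/kg sc 18 h beforehand, then test drug sc immediately before the activity session. Motor activity was recorded by photocells in motility meters as accumulated counts over 30 min, mean ± SEM, n = 3-4. Gross behaviour was watched for signs of stimulation. Reserpine-only controls were included.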

[14] = system: Rattus norvegicus; assay: Induced locomotor stimulation was determined in non pretreated rats at a dose of 52 uM/kg by subcutaneous administration; type: functional; outline: as §2
[15] = system: Rattus norvegicus; assay: In vivo DOPA accumulation in reserpine pretreated rat striatum system by subcutaneous administration; type: functional; outline: as §4
[16] = system: Rattus norvegicus; assay: In vivo % increase in DOPA accumulation in non pretreated rat striatum system after 52 umol/kg (sc); I denotes inactive; type: functional, organism-based
[17] = system: Rattus norvegicus; assay: Locomotory activity was determined in reserpine pretreated rats at a dose of 52 umol/kg by subcutaneous administration. Value is the accumulation counts/30 min; type: functional; outline: as §5
[18] = system: Rattus norvegicus; assay: In vivo % increase in DOPA accumulation in non pretreated rat limbic system after 52 umol/kg (sc); I denotes inactive; type: functional, organism-based
[19] = system: Rattus norvegicus; assay: In vivo DOPA accumulation in non pretreated rat limbic system by subcutaneous administration; I denotes inactive; type: functional, organism-based; outline: as §3
[20] = system: Rattus norvegicus; assay: In vivo DOPA accumulation in reserpine pretreated rat striatum system by subcutaneous administration; I denotes inactive; type: functional, organism-based; outline: as §4
[21] = system: Rattus norvegicus; assay: In vivo DOPA accumulation in reserpine pretreated rat limbic system by subcutaneous administration; I denotes inactive; type: functional, organism-based; outline: as §4
[22] = system: Rattus norvegicus; assay: In vivo DOPA accumulation in non pretreated rat striatum system by subcutaneous administration; I denotes inactive; type: functional, organism-based; outline: as §3
[23] = system: Rattus norvegicus; assay: ((+)-UH-232) induced locomotor stimulation was determined in non pretreated rats at a dose of 52 umol/kg by subcutaneous administration; type: functional
[24] = biological target: T1, Dopamine receptor (Rattus norvegicus); assay: Ability to displace the Dopamine receptor agonist DiPr-5,6-ADTN from rat striatal binding sites in vivo at a dose of 52 umol/kg by subcutaneous administration; type: organism-based
[25] = biological target: T1, Dopamine receptor (Rattus norvegicus); assay: Ability to displace the Dopamine receptor agonist DiPr-5,6-ADTN from rat striatal binding sites in vivo at a dose of 40 uM/kg by subcutaneous administration; type: organism-based
[26] = biological target: T1, Dopamine receptor (Rattus norvegicus); assay: Ability to displace the Dopamine receptor agonist DiPr-5,6-ADTN from rat striatal binding sites in vivo at a dose of 10 uM/kg by subcutaneous administration; type: organism-based
[27] = system: Rattus norvegicus; assay: Change in rectal temperature induced by DiPr-5,6-ADTN at a dose of 10 umol/kg of compound by subcutaneous administration; type: functional; outline: as §1
[28] = system: Rattus norvegicus; assay: Change in rectal temperature induced by DiPr-5,6-ADTN at a dose of 40 umol/kg of compound by subcutaneous administration; type: functional; outline: as §1
[29] = system: Rattus norvegicus; assay: Locomotory activity was determined in non pretreated rats at a dose of 52 umol/kg by subcutaneous administration; I denotes inactive; type: functional; outline: as §2
[30] = system: Rattus norvegicus; assay: In vivo DOPA accumulation in non pretreated rat striatum system by subcutaneous administration; indicates 40-80% increase in limbic system after 52 umol/kg (sc); type: functional, organism-based; outline: as §3
[31] = system: Rattus norvegicus; assay: In vivo DOPA accumulation in non pretreated rat limbic system by subcutaneous administration; indicates 40-80% increase in limbic system after 52 umol/kg (sc); type: functional, organism-based; outline: as §3
[32] = system: Rattus norvegicus; assay: In vivo DOPA accumulation in non pretreated rat limbic system by subcutaneous administration;. indicates 40-50% increase in limbic system after 52 umol/kg (sc); type: functional, organism-based; outline: as §3
[33] = system: Rattus norvegicus; assay: In vivo DOPA accumulation in non pretreated rat striatum system by subcutaneous administration.; hr indicates 40-50% increase in limbic system after 52 umol/kg (sc); type: functional, organism-based; outline: as §3
[34] = system: Rattus norvegicus; assay: In vivo DOPA accumulation in reserpine pretreated rat striatum system by subcutaneous administration; denotes inactive; type: functional, organism-based; outline: as §4
[35] = system: Rattus norvegicus; assay: In vivo DOPA accumulation in non pretreated rat striatum system by subcutaneous administration; denotes inactive; type: functional, organism-based; outline: as §3

| Compound | Activity [2] | Binding [4] | ED50 [5] | Activity [6] | ED50 [7] | Activity [10] | Body temp change [1] | other results |
| --- | --- | --- | --- | --- | --- | --- | --- | --- |
| COc1cccc2c1CC[C@@H](N)[C@H]2C | 88% | 83% | 4.2 µmol/kg | 136% | 4.4 µmol/kg | – | – | Temperature [1]: -1.33 °C; Activity [3]: 62% |
| C[C@@H]1c2cccc(O)c2CC[C@@H]1N(C)C | 34% | – | 8.5 µmol/kg | – | 8.5 µmol/kg | 15% | 0.88 °C | Binding [8]: 22%; Body temp change [9]: 1.82 °C; ED50 [11]: 28 µmol/kg; Binding [12]: 63%; Activity [13]: 7 counts/30 min; Activity [14]: 4%; ED50 ([15]; sc): 25 µmol/kg |
| CCN(CC)[C@H]1CCc2c(O)cccc2[C@H]1C | 100% | – | – | – | – | 40% | 0.22 °C | ED50 [16]: inactive; ED50 [11]: 1.4 µmol/kg; Binding [12]: 70%; Activity [17]: 5 counts/30 min; ED50 ([15]; sc): 1.6 µmol/kg; ED50 [18]: inactive |
| CCCN(CCC)[C@@H]1CCc2c(O)cccc2[C@H]1C | – | – | – | – | – | 97% | – | ED50 [19]: inactive; ED50 [20]: inactive; ED50 [21]: inactive; ED50 [22]: inactive |
| CCCCN(CCCC)[C@@H]1CCc2c(OC)cccc2[C@@H]1C | 96% | – | – | – | – | 96% | -0.27 °C | ED50 [19]: inactive; Binding [12]: 115%; ED50 [22]: inactive |
| CN[C@@H]1CCc2c(OC)cccc2[C@@H]1C | 35% | 51% | 1.8 µmol/kg | 86% | 4.7 µmol/kg | 29% | – | Activity [23]: 9%; Temperature [9]: 0.93 °C; Binding [24]: 20%; Temperature [1]: -0.25 °C |
| C[C@H]1c2cccc(O)c2CC[C@H]1N(C)C | 11% | 39% | 3.4 µmol/kg | 76% | 5.5 µmol/kg | 1% | 1.48 °C | – |
| CCCN(CCC)[C@@H]1CCc2c(O)cccc2[C@@H]1C | – | – | 9.4 µmol/kg | 110% | 110 µmol/kg | 102% | – | ED50 [20]: inactive; Binding [25]: 21%; ED50 [21]: inactive; Binding [26]: 61%; Activity [17]: 6 counts/30 min; Body temp change [27]: 1.7 °C; Body temp change [28]: 1.7 °C |
| CCCN(CCC)[C@H]1CCc2c(OC)cccc2[C@@H]1C | – | – | – | – | – | 82% | – | ED50 [19]: inactive; ED50 [20]: inactive; ED50 [21]: inactive; ED50 [22]: inactive |
| CN[C@@H]1CCc2c(O)cccc2[C@@H]1C | 73% | 54% | 7.5 µmol/kg | 143% | 5.5 µmol/kg | – | – | Temperature [1]: 0.15 °C; Activity [3]: 47% |
| CCCN(CCC)[C@@H]1CCc2c(OC)cccc2[C@H]1C | – | – | – | – | – | – | – | ED50 [19]: inactive; Activity [29]: 88%; ED50 [21]: inactive; ED50 [22]: inactive; ED50 [15]: inactive |
| CCN[C@@H]1CCc2c(O)cccc2[C@@H]1C | 95% | 64% | 6 µmol/kg | 83% | 15 µmol/kg | 62% | -0.5 °C | – |
| CCCCN[C@@H]1CCc2c(OC)cccc2[C@@H]1C | 82% | 76% | 20 µmol/kg | 113% | 18 µmol/kg | – | – | Temperature [1]: -0.25 °C; Activity [3]: 135% |
| CCN[C@@H]1CCc2c(OC)cccc2[C@@H]1C | 69% | 36% | 4.8 µmol/kg | 108% | 5.3 µmol/kg | – | – | Temperature [1]: 1.33 °C; Activity [3]: 60% |
| CCCCN(CCCC)[C@H]1CCc2c(O)cccc2[C@H]1C | 87% | – | – | – | – | – | -0.7 °C | ED50 [20]: inactive; ED50 [21]: inactive; Binding [12]: 124%; Activity [17]: 6 counts/30 min |
| CCCN[C@@H]1CCc2c(O)cccc2[C@@H]1C | 107% | 66% | 16 µmol/kg | 114% | 9 µmol/kg | 125% | 0.1 °C | – |
| CCCCN(CCCC)[C@@H]1CCc2c(O)cccc2[C@@H]1C | 89% | – | – | – | – | 82% | -0.43 °C | ED50 [30]: Weak activity; Binding [12]: 96%; ED50 [31]: Weak activity |
| CCCCN[C@@H]1CCc2c(O)cccc2[C@@H]1C | 80% | – | – | 89% | – | 76% | -0.93 °C | ED50 [32]: Weak activity; Binding [12]: 46%; ED50 [33]: Weak activity |
| CCN(CC)[C@@H]1CCc2c(O)cccc2[C@@H]1C | 63% | 49% | 6.5 µmol/kg | 113% | 13 µmol/kg | 19% | 0.2 °C | – |
| CCCN[C@H]1CCc2c(OC)cccc2[C@H]1C | – | – | – | 113% | – | – | – | ED50 [19]: inactive; Activity [3]: 119%; ED50 [21]: inactive; ED50 [34]: inactive; Activity [17]: 12 counts/30 min; ED50 [22]: inactive |
| C[C@H]1c2cccc(O)c2CC[C@H]1N | 86% | 98% | – | 94% | – | – | – | ED50 [19]: inactive; ED50 [35]: inactive; Temperature [1]: -0.7 °C; Activity [3]: 97% |
